These results are taken from ChEMBL document CHEMBL3286244, “Chlorpheniramine Analogues Reverse Chloroquine Resistance in Plasmodium falciparum by Inhibiting PfCRT” (ACS Med Chem Lett, 2014).

Activity calls are given as the source filed them. No cut-off for these calls is given here.

For assay [1], the target named is T1, Chloroquine resistance transporter (Plasmodium falciparum) (UniProt Q9N623).
T1 sequence (whole entry): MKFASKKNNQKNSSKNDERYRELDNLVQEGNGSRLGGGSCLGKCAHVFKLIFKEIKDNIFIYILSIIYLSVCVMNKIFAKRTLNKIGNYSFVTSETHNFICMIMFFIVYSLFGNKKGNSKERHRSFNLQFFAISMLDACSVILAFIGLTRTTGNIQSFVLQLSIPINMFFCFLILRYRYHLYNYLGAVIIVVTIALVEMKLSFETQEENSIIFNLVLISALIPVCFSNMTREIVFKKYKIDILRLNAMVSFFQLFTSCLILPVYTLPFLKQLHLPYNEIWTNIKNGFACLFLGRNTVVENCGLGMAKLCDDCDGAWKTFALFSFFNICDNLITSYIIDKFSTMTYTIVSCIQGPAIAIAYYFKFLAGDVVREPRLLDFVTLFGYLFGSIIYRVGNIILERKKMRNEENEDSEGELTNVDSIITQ
The experiment in a line: Inhibition of chloroquine-resistant Plasmodium falciparum Dd2 CRT expressed in Xenopus laevis oocytes plasma membrane assessed as reduction of [3H]-chloroquine transportation at 100 uM after 1 to 2 hrs. Format: cell-based. Put shortly: (§1)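 Xenopus oocytes expressing PfCRT of the CQ-resistant (PfCRTCQR) or CQ-sensitive (PfCRTCQS) form. [3H]CQ uptake measured in the presence of reverser at 100 μM extracellular.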

For assay [2], the target named is T1, Chloroquine resistance transporter (Plasmodium falciparum). The experiment in a line: Inhibition of CTR in Plasmodium falciparum C67G8 expressing chloroquine-resistance-conferring pfcrt alleles assessed as increase of accumulation of [3H]-chloroquine level at 1 uM after 1 hr relative to control. The gist of the method: (§2)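 Isogenic pfcrt transfectant lines C2GCO3 (wild-type allele), C4Dd2 and C67G8 (CQ-resistance alleles from Dd2 or 7G8). CQ accumulation ratio measured with and without reverser. Expressed as fold increase in accumulation ratio over control.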

Assay [3] has as its target Chloroquine resistance transporter (Plasmodium falciparum, UniProt Q9N623). The experiment in a line: Inhibition of chloroquine-resistant Plasmodium falciparum Dd2 CRT expressed in Xenopus laevis oocytes plasma membrane assessed as reduction of [3H]-chloroquine transportation after 1 to 2 hrs. Format: cell-based. The gist of the method: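 Xenopus oocytes expressing PfCRTCQR. Inhibition of [3H]CQ uptake measured over a range of reverser concentrations. IC50 derived from concentration-response data, reported as mean ± SEM.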

The target of assay [4] is T1, Chloroquine resistance transporter (Plasmodium falciparum). The experiment in a line: Inhibition of CTR in Plasmodium falciparum C2GC03 expressing wild-type pfcrt allele assessed as increase of accumulation of [3H]-chloroquine level at 1 uM after 1 hr. Put shortly:
as §2

For assay [5], the system named is Plasmodium falciparum. The experiment in a line: Antiplasmodial activity against Plasmodium falciparum C2GC03 expressing wild-type pfcrt allele assessed as parasite growth at 800 nM after 72 hrs by SYBR Green I-based fluorescence assay relative to control. Format: functional. Put shortly: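 Isogenic pfcrt transfectant parasite line C2GCO3 (wild-type pfcrt allele) was grown in a proliferation assay with the test compound at 800 nM and no chloroquine. Proliferation is expressed relative to untreated control.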

For assay [6], the target named is T1, Chloroquine resistance transporter (Plasmodium falciparum). The experiment in a line: Inhibition of chloroquine-sensitive Plasmodium falciparum D10 CRT expressed in Xenopus laevis oocytes plasma membrane assessed as reduction of [3H]-chloroquine transportation at 100 uM after 1 to 2 hrs. Format: cell-based. The gist of the method: as §1
Assay [7] has as its system Plasmodium falciparum. The experiment in a line: Antiplasmodial activity against Plasmodium falciparum C4Dd2 expressing chloroquine-resistance-conferring pfcrt alleles assessed as parasite growth at 800 nM after 72 hrs by SYBR Green I-based fluorescence assay relative to control. Format: functional. Put shortly:
(§3)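 Isogenic pfcrt transfectant lines (C2GCO3 wild-type allele; C4Dd2 and C67G8 carrying CQ-resistance-conferring alleles from Dd2 or 7G8). Parasite proliferation measured in the absence of CQ with test compound at 800 nM and expressed relative to untreated control.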

Assay [8] deals with Plasmodium falciparum. The experiment in a line: Response modification index, ratio of IC50 for Plasmodium falciparum C2GC03 expressing wild-type pfcrt allele in presence of drug to IC50 for Plasmodium falciparum C2GC03 expressing wild-type pfcrt allele in absence of 800 nM of drug. Format: functional. Put shortly: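 In a parasite proliferation assay on the isogenic pfcrt transfectant line C2GCO3 (wild-type allele), chloroquine IC50 was measured with and without the test compound at 800 nM. RMI is chloroquine IC50 with the compound divided by chloroquine IC50 without it.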

Assay [9] relates to Plasmodium falciparum. The experiment in a line: Antiplasmodial activity against Plasmodium falciparum C67G8 expressing chloroquine-resistance-conferring pfcrt alleles assessed as parasite growth at 800 nM after 72 hrs by SYBR Green I-based fluorescence assay relative to control. Format: functional. The gist of the method: as §3
Assay [10] addresses T1, Chloroquine resistance transporter (Plasmodium falciparum). The experiment in a line: Inhibition of CTR in Plasmodium falciparum C4Dd2 expressing chloroquine-resistance-conferring pfcrt alleles assessed as increase of accumulation of [3H]-chloroquine level at 1 uM after 1 hr relative to control. The gist of the method:
as §2

Assay [11] has as its system Plasmodium falciparum. The experiment in a line: Response modification index, ratio of IC50 for Plasmodium falciparum C67G8 expressing chloroquine-resistance-conferring pfcrt alleles in presence of drug to IC50 for Plasmodium falciparum C67G8 expressing chloroquine-resistance-conferring pfcrt alleles in absence of 800 nM of drug. Type of assay: functional. The gist of the method: (§4)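 Proliferation assays on isogenic pfcrt transfectant lines (C4Dd2, C67G8). CQ IC50 determined with and without 800 nM test compound. RMI calculated as CQ IC50 with compound divided by CQ IC50 without compound.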

The subject of assay [12] is Plasmodium falciparum. The experiment in a line: Response modification index, ratio of IC50 for Plasmodium falciparum C4Dd2 expressing chloroquine-resistance-conferring pfcrt alleles in presence of drug to IC50 for Plasmodium falciparum C4Dd2 expressing chloroquine-resistance-conferring pfcrt alleles in absence of 800 nM of drug. Type of assay: functional. Put shortly: as §4

What is called IC50 is the midpoint of a concentration-inhibition curve. Consider `CN(C)CCCC(c1cccc(Cl)c1)c1ccccn1` (racemic), for which the inhibition entry in [1], in [4] and in [6] was “inactive” throughout. For the same compound, the fold change (FC) in assay [2] was 2; in assay [10], 2.7. For the same compound, the IC50 in assay [3] was found to be 66 µM. Besides, the Activity with Plasmodium falciparum [5] amounted to 99%; in the assay with Plasmodium falciparum [7] it was 67%; with Plasmodium falciparum [9], 72%. Also, the “Ratio IC50” value is on record as 0.95 with Plasmodium falciparum [8], 0.35 in the assay with Plasmodium falciparum [11] and 0.27 in the assay with Plasmodium falciparum [12].
For the compound `COc1ccc(CCN(C)CCCC(C#N)(c2ccc(OC)c(OC)c2)C(C)C)cc1OC` (stereo not drawn), the inhibition entry in assay [1] is “Active”. For the same compound, the figures for the fold change (FC) in assay [2] and in assay [10] were 1.9 and 3.1, respectively. Moreover, the inhibition entry in assay [4] is “inactive”. Moreover, the figures for the Activity in the assay on Plasmodium falciparum [5], in the assay on Plasmodium falciparum [7] and with Plasmodium falciparum [9] were 43%, 46% and 55%, respectively.
`CCN(CC)C/C=C(\c1ccc(Cl)cc1)c1ccccn1`: the inhibition result in assay [1], in [4] and in assay [6] was “inactive” throughout. The fold change (FC) in assay [2] came out at 1.4; in assay [10] it was 1.6. The IC50 in [3] is 321 µM. Further, the Activity was found to be 100% in the assay with Plasmodium falciparum [5], 84% in the assay on Plasmodium falciparum [7] and 90% with Plasmodium falciparum [9]. Besides, the “Ratio IC50” value in the assay on Plasmodium falciparum [8] stood at 1.01; in the assay with Plasmodium falciparum [11], 0.69; in the assay with Plasmodium falciparum [12], 0.49.
For the compound `CN(C)CCCCC(c1ccc(Cl)cc1)c1ccccn1` (racemic), the inhibition entry in assay [1], in [4] and in assay [6] was “inactive” each time. In addition, the fold change (FC) in assay [2] amounted to 1.8; in assay [10], 2.4. The IC50 in [3] amounted to 180 µM. Further, the Activity was 100% in the assay with Plasmodium falciparum [5], 74% in the assay on Plasmodium falciparum [7] and 79% in the assay on Plasmodium falciparum [9]. The “Ratio IC50” value was determined as 0.92 in the assay with Plasmodium falciparum [8], 0.39 with Plasmodium falciparum [11] and 0.28 in the assay with Plasmodium falciparum [12].
As to `CN(C)CCC(c1cccc(Cl)c1)c1ccccn1` (racemic), the inhibition entry in assay [1], in assay [4] and in [6] was “inactive” in each case. Further, in assay [3], the IC50 was found to be 63 µM. Moreover, the Activity with Plasmodium falciparum [5] came to 99%; with Plasmodium falciparum [7], 75%; in the assay on Plasmodium falciparum [9] it was 74%. The entries for the “Ratio IC50” value in the assay with Plasmodium falciparum [8], in the assay with Plasmodium falciparum [11] and in the assay with Plasmodium falciparum [12] were 0.99, 0.35 and 0.27, respectively.
`CC(CN1c2ccccc2Sc2ccccc21)N(C)C` (stereo not drawn) [PROMETHAZINE]: the inhibition result in [1] is “Active”. In assay [3], the IC50 came out at 85 µM.
`COc1cc(NC(C)CCCN)c2ncccc2c1` (stereo not drawn) [PRIMAQUINE]: in [1], the inhibition result is “Active”. In assay [3], the IC50 was found to be 68 µM.
`CN(C)CCC(c1ccc(Cl)cc1)c1ccccn1` (stereo in doubt; form 1): in assay [1], the inhibition entry is “Active”. Moreover, the fold change (FC) in [2] was found to be 2; in assay [10], 2.7. In assay [4], the inhibition result was “inactive”.
On to `N#C/C=C(\c1ccccc1)c1ccccn1`, for which the inhibition entry in assay [1], in [2], in assay [4], in assay [6] and in assay [10] was “inactive” each time.
Regarding `CN(C)CCC(c1ccc(Cl)cc1)c1ccccn1` (stereo in doubt; form 1) [CHLORPHENIRAMINE], in [3], the IC50 turned out to be 54 µM. The results for the Activity in the assay with Plasmodium falciparum [5], with Plasmodium falciparum [7] and in the assay with Plasmodium falciparum [9] were 97%, 78% and 76%, respectively. Also, the entries for the “Ratio IC50” value with Plasmodium falciparum [8], in the assay with Plasmodium falciparum [11] and with Plasmodium falciparum [12] were 1.09, 0.37 and 0.24, respectively.
